# Experimental data from ChEMBL document CHEMBL6134795, “Mannich reaction mediated derivatization of chromones and their biological evaluations as putative multipotent ligands for the treatment of Alzheimer's disease” (RSC Med Chem, 2024).
# The source made the active and inactive calls. No cut-off for these calls is given here.
# Tests used:
# SH-SY5Y [1] = assay: Inhibition of ROS production in human SH-SY5Y cells assessed as intracellular ROS level at 1 uM incubated for 24 hrs by DCF-DA staining based fluorescence analysis relative to control; format: functional
# Method in brief: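 Cultured SH-SY5Y cells exposed to compound (1, 5, 25 μM) for 24 h; intracellular ROS detected with DCF-DA, which is converted to fluorescent 2,7-DCF, read at ex 478/em 518 nm. Inhibition is expressed relative to control. Mean ± SD of triplicate or more independent experiments.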
# Cholinesterase [2] = molecular target: T1, Cholinesterase (Homo sapiens, UniProt P06276); assay: Inhibition of recombinant BuChE (unknown origin) using BTCI as substrate at 20 uM preincubated for 30 mins followed by substrate addition by TECAN multiplate reader analysis relative to control
# Method in brief: (§1)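 Ellman method as for AChE, using butyrylcholinesterase with BTCI as substrate. Enzyme and compound preincubated 30 min at 37 °C in a CO2 incubator, then DTNB and BTCI added; absorbance read at 417 nm. Screening at 20 μM as % inhibition; IC50 for compounds exceeding 50% inhibition at 20 μM. Triplicate.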
# [3] = molecular target: Amyloid-beta precursor protein (Homo sapiens) (UniProt P05067); assay: Inhibition of self-induced amyloid beta (1 to 42 residues) (unknown origin) aggregation assessed as reduction in fibrils formation measured after 72 hrs by FE-SEM analysis
# Method in brief: (§2)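 HFIP-pretreated Aβ1-42 incubated with or without inhibitor for 72 h; samples placed on carbon-coated copper grids, dried 1 h at 37 °C, imaged by FE-SEM. Glycine–NaOH buffer served as blank and Aβ alone as control.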
# Acetylcholinesterase = Acetylcholinesterase (Homo sapiens, UniProt P22303); assay: Reversible inhibition of AChE (unknown origin) assessed as residual activity at 100 times IC50 incubated for 30 mins by dilution method relative to control
# Method in brief: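 Samples then diluted 100-fold with substrate, giving final inhibitor levels of 0.1× and 1× IC50. Recovered activity measured relative to control; triplicate.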
# SH-SY5Y [4] = assay: Neuroprotective activity against 6-OHDA-induced cytotoxicity in human SH-SY5Y cells assessed as cell viability at 5 uM incubated for 24 hrs followed by exposure to 6-OHDA by MTT assay relative to control; format: functional; conditions: read-out: Activity
# Method in brief: (§3)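 SH-SY5Y cells treated with compound (1, 5, 25 μM) and challenged with 6-OHDA; cultured 24 h at 37 °C under humidified 5% CO2. Viability measured by MTT as formazan absorbance at 594 nm and expressed relative to control.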
# [5] = molecular target: T2, Amine oxidase [flavin-containing] B (Homo sapiens, UniProt P27338); assay: Reversible inhibition of MAO-B (unknown origin) assessed as residual activity at 100 times IC50 incubated for 30 mins by dilution method relative to control; conditions: 0.5 h
# T2 sequence (P27338 whole entry): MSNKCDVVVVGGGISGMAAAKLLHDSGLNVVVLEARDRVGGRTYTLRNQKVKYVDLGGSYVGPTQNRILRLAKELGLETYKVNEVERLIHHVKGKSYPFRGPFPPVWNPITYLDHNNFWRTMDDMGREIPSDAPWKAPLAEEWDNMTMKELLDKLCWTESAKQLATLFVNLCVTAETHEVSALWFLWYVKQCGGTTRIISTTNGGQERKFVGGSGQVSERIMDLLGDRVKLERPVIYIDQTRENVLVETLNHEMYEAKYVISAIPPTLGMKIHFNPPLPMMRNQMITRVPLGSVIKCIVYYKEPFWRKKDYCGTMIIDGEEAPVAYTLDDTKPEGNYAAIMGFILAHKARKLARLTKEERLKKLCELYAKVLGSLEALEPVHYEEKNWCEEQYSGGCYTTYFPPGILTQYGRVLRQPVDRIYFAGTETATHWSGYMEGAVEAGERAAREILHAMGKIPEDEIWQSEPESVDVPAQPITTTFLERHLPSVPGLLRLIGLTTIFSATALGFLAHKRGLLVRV
# Cholinesterase [6] = molecular target: T1, Cholinesterase; assay: Inhibition of recombinant BuChE (unknown origin) using BTCI as substrate preincubated for 30 mins followed by substrate addition by TECAN multiplate reader analysis; method in brief: as §1
# [7] = molecular target: Amyloid-beta precursor protein (Homo sapiens) (UniProt P05067); assay: Inhibition of self-induced amyloid beta (1 to 42 residues) (unknown origin) aggregation at 20 uM incubated at 24 hrs by fluorimetry-based thioflavin T assay
# Method in brief: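 Aβ1-42 pretreated with HFIP (1 mg mL−1) and dried, then incubated with compound (20 μM) at 37 °C for 24 h; an aliquot transferred and incubated further to 48 h. Glycine–NaOH buffer pH 8.0 with 5 μM ThT added; fluorescence read at 440–485 nm. % inhibition calculated against the Aβ-only control taken as 0%.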
# [8] = molecular target: Amyloid-beta precursor protein (Homo sapiens) (UniProt P05067); assay: Inhibition of self-induced amyloid beta (1 to 42 residues) (unknown origin) aggregation assessed as reduction in plaques formation measured after 72 hrs by FE-SEM analysis; method in brief: as §2
# [9] = molecular target: T2, Amine oxidase [flavin-containing] B; assay: Reversible inhibition of MAO-B (unknown origin) assessed as residual activity at 0.1 times IC50 incubated for 30 mins by dilution method relative to control; conditions: 0.5 h
# [10] = molecular target: T2, Amine oxidase [flavin-containing] B; assay: Reversible inhibition of MAO-B (unknown origin) assessed as residual activity at 10 times IC50 incubated for 30 mins by dilution method relative to control; conditions: 0.5 h
# SH-SY5Y [11] = assay: Neuroprotective activity against 6-OHDA-induced cytotoxicity in human SH-SY5Y cells assessed as cell viability at 25 uM incubated for 24 hrs followed by exposure to 6-OHDA by MTT assay relative to control; format: functional; conditions: read-out: Activity; method in brief: as §3
# Amyloid-beta precursor protein (Homo sapiens), sequence (P05067 whole entry, the tested form may be a part): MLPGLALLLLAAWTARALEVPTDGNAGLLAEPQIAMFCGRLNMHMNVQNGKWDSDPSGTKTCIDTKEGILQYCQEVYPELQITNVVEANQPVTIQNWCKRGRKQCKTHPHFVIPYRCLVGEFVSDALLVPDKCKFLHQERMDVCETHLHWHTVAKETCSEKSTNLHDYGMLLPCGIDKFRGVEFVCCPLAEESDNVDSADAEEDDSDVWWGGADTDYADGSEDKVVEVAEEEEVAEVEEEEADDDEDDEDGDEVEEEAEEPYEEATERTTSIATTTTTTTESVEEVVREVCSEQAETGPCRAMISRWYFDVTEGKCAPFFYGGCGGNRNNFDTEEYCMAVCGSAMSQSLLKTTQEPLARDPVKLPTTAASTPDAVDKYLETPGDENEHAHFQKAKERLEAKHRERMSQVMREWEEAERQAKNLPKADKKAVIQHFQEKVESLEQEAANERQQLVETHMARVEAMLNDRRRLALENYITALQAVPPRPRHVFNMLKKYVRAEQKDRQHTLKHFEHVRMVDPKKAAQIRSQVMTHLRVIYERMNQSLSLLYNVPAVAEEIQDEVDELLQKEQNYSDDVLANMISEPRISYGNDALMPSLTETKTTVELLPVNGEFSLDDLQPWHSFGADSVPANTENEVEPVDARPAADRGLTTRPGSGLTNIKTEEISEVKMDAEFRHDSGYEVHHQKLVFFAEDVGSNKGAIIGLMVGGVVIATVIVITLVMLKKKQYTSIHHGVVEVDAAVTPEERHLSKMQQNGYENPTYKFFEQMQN
# T1 sequence (P06276 whole entry): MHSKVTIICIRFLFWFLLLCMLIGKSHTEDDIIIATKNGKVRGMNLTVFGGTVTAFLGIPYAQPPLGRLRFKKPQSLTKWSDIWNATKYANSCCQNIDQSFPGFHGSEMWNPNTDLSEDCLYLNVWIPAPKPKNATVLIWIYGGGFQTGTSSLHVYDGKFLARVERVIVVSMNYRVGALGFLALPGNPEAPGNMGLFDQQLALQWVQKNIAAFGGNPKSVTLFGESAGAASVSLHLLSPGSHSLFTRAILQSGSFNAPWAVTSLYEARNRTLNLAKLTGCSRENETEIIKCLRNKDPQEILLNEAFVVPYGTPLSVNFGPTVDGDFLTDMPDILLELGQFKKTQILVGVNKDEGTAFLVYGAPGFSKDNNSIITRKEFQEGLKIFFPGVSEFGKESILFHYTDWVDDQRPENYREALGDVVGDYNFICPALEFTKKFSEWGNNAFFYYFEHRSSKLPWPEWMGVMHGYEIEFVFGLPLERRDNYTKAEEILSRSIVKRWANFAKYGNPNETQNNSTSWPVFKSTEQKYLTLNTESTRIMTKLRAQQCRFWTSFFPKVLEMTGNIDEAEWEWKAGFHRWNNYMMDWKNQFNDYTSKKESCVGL
# Acetylcholinesterase, sequence (P22303 whole entry): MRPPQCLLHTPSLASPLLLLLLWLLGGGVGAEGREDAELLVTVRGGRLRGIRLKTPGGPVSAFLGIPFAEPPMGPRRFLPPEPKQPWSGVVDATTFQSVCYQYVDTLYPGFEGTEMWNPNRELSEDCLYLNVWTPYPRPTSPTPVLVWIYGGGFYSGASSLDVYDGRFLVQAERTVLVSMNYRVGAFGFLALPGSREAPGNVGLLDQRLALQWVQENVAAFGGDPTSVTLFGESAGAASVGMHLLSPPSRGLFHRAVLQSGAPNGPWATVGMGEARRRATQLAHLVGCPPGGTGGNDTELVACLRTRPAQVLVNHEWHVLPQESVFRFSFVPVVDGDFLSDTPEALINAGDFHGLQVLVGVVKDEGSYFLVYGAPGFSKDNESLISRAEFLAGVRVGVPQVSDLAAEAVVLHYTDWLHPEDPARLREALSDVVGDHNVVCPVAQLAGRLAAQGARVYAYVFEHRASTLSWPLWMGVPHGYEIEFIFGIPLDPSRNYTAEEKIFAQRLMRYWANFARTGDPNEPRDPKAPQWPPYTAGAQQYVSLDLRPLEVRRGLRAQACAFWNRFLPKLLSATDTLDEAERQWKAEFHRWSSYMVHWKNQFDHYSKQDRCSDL
compound,measurement,setting,value
C#CCCCOc1ccc(-c2cc(=O)c3ccccc3o2)cc1CN1CCCCC1,inhibition at 1 µM,SH-SY5Y [1],65.7%
same,inhibition,Cholinesterase [2],87.9%
same,inhibition,[3],Active
same,Activity,Acetylcholinesterase,17.7%
same,viability at 5 µM,SH-SY5Y [4],42.9%
same,Activity,[5],15%
same,IC50,Cholinesterase [6],11 µM
same,inhibition,[7],22.1%
same,inhibition,[8],Active
same,Activity,[9],71.4%
same,Activity,[10],27.8%
same,viability at 25 µM,SH-SY5Y [11],44.1%
